# According to ChEMBL document CHEMBL5036319, “Discovery of Novel Benzothiazepinones as Irreversible Covalent Glycogen Synthase Kinase 3β Inhibitors for the Treatment of Acute Promyelocytic Leukemia” (J Med Chem, 2021):
# Calls of active or inactive are those of the source. The calls are words filed in the database; no cut-off is given here.
# Key:
# [1] = molecular target: T1, Glycogen synthase kinase-3 beta (Homo sapiens, UniProt P49841); assay: Inhibition of recombinant human GSK-3beta using GS-2 peptide as substrate incubated for 30 mins in presence of ATP by kinase-glo luminescence assay
# Target sequence in this assay (P49841 whole entry): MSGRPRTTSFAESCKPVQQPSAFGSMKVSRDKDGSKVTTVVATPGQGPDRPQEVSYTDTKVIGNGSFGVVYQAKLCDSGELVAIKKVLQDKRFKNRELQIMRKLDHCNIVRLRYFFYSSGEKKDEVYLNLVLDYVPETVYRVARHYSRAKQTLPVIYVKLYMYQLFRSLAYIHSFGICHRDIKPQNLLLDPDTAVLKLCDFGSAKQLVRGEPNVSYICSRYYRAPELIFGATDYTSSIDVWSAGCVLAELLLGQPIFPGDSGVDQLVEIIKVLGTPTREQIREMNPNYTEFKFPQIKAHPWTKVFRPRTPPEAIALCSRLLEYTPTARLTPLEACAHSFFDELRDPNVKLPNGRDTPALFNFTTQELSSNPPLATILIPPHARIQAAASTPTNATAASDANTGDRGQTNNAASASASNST
# NB-4 = assay: Cytotoxicity against human NB-4 cells assessed as reduction in cell viability measured after 24 hrs by CCK-8 assay; assay type: functional, cell-based; settings: NB-4, 24 h
# Method in brief: (§1)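 Cells were grown in RPMI-1640 or high-glucose DMEM with 10% FBS at 37 °C, 5% CO2, and seeded at 3 × 10^4 cells/well. Exposure was 24 h across serial concentrations (0−1000 μM in the screen). […] Three independent experiments, mean ± SEM.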
# MOLT-4 = assay: Cytotoxicity against human MOLT-4 cells assessed as reduction in cell viability measured after 24 hrs by CCK-8 assay; assay type: functional, cell-based; settings: MOLT-4, 24 h; method in brief: as §1
# HL-60 = assay: Cytotoxicity against human HL-60 cells assessed as reduction in cell viability measured after 24 hrs by CCK-8 assay; assay type: functional, cell-based; settings: HL-60, 24 h; method in brief: as §1
# Raji = assay: Cytotoxicity against human Raji cells assessed as reduction in cell viability measured after 24 hrs by CCK-8 assay; assay type: functional, cell-based; method in brief: as §1
# [2] = molecular target: Glycogen synthase kinase-3 alpha (Homo sapiens) (UniProt P49840); assay: Inhibition of recombinant human GSK-3alpha at 100 uM by mobility shift assay relative to control
# Chain of Glycogen synthase kinase-3 alpha (Homo sapiens) (P49840 2-483 limits assumed): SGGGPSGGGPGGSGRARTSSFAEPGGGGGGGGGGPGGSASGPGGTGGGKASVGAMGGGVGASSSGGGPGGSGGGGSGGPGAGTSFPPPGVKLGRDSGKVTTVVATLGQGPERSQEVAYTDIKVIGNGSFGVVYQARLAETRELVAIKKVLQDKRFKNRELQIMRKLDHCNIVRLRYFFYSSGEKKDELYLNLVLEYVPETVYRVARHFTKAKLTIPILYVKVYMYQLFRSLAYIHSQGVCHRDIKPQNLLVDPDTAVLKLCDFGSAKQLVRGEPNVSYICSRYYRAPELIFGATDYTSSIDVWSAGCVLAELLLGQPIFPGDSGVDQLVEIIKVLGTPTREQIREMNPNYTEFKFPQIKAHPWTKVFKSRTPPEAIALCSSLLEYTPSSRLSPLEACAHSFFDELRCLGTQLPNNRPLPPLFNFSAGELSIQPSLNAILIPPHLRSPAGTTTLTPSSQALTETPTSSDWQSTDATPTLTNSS
# NB4-DR1 = assay: Antiproliferative activity against human NB4-DR1 cells assessed as reduction in cell viability incubated for 24 hrs by CCK-8 assay; assay type: functional, cell-based; settings: NB4-DR1, 24 h; method in brief: as §1
# [3] = Cytotoxicity against human L02 cells assessed as cell viability at 0 to 50 uM incubated for 24 hrs by CCK-8 assay relative to control; assay type: cell-based; settings: dose 0-50 µM, read-out: Activity
# Method in brief: (§2)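 HUVEC and LO2 normal cells were cultured in RPMI-1640 or DMEM with 10% FBS at 37 °C, 5% CO2, and seeded at 3 × 10^4 cells/well. They were exposed for 24 h to graded concentrations. CCK-8 incubation was 3 h at 37 °C, with A450 read and viability expressed versus untreated control. Three independent experiments, mean ± SEM.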
# [4] = Cytotoxicity against HUVEC assessed as cell viability at 0 to 50 uM incubated for 24 hrs by CCK-8 assay relative to control; assay type: cell-based; settings: human, dose 0-50 µM, read-out: Activity; method in brief: as §2
# [5] = molecular target: Vascular endothelial growth factor receptor 1 (Homo sapiens) (UniProt P17948); assay: Inhibition of Flt-1 (unknown origin) at 100 uM incubated for 60 mins by ELISA relative to control
# Chain of Vascular endothelial growth factor receptor 1 (Homo sapiens) (P17948 whole entry): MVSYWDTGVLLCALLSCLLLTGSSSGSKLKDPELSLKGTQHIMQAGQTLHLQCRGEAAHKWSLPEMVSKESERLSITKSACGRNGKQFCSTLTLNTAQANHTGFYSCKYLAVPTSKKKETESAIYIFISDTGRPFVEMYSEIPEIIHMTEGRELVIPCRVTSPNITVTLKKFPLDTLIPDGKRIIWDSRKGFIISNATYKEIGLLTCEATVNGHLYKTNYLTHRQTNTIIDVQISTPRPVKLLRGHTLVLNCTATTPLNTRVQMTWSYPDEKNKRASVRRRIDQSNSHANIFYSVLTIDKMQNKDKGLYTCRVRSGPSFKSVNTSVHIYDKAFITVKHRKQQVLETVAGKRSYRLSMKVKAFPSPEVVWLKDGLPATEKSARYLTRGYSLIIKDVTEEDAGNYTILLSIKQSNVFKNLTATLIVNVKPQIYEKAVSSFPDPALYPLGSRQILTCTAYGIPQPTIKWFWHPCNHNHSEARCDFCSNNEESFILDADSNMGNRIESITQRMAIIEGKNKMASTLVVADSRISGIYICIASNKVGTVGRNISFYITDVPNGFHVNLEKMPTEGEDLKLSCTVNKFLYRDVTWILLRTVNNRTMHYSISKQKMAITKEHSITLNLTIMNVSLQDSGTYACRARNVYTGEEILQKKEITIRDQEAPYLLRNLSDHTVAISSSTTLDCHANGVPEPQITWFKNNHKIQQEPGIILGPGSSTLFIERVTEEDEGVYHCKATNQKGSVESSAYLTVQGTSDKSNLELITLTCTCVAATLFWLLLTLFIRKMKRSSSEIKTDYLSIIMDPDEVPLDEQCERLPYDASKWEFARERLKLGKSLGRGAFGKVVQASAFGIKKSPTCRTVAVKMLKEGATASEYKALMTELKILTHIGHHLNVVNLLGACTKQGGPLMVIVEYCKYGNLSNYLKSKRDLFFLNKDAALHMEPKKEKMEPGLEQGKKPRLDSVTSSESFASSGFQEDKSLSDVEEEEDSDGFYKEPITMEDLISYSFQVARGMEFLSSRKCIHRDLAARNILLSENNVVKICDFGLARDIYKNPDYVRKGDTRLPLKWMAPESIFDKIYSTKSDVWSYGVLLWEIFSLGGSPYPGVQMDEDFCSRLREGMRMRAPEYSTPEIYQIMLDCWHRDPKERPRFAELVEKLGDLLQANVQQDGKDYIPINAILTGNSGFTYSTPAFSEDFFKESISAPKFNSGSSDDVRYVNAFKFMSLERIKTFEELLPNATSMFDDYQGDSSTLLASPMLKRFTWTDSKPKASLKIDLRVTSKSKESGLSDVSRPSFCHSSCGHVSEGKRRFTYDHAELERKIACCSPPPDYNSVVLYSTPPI
# Method in brief: (§3)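 Tyrosine kinase ELISA on plates precoated with poly(Glu,Tyr) 4:1 substrate. Reaction used 10 μM ATP in buffer (50 mM HEPES pH 7.4, 50 mM MgCl2, 0.5 mM MnCl2, 0.2 mM Na3VO4, 1 mM DTT) with compound in 1% DMSO. Purified kinase started the reaction, 60 min at 37 °C. Detection by anti-phosphotyrosine PY99 then HRP anti-mouse IgG with o-phenylenediamine/H2O2. Read at 490 nm; inhibition = [1 − A490/A490 control] × 100%.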
# [6] = molecular target: Vascular endothelial growth factor receptor 2 (Homo sapiens) (UniProt P35968); assay: Inhibition of KDR (unknown origin) at 100 uM incubated for 60 mins by ELISA relative to control; method in brief: as §3
# Chain of Vascular endothelial growth factor receptor 2 (Homo sapiens) (P35968 whole entry): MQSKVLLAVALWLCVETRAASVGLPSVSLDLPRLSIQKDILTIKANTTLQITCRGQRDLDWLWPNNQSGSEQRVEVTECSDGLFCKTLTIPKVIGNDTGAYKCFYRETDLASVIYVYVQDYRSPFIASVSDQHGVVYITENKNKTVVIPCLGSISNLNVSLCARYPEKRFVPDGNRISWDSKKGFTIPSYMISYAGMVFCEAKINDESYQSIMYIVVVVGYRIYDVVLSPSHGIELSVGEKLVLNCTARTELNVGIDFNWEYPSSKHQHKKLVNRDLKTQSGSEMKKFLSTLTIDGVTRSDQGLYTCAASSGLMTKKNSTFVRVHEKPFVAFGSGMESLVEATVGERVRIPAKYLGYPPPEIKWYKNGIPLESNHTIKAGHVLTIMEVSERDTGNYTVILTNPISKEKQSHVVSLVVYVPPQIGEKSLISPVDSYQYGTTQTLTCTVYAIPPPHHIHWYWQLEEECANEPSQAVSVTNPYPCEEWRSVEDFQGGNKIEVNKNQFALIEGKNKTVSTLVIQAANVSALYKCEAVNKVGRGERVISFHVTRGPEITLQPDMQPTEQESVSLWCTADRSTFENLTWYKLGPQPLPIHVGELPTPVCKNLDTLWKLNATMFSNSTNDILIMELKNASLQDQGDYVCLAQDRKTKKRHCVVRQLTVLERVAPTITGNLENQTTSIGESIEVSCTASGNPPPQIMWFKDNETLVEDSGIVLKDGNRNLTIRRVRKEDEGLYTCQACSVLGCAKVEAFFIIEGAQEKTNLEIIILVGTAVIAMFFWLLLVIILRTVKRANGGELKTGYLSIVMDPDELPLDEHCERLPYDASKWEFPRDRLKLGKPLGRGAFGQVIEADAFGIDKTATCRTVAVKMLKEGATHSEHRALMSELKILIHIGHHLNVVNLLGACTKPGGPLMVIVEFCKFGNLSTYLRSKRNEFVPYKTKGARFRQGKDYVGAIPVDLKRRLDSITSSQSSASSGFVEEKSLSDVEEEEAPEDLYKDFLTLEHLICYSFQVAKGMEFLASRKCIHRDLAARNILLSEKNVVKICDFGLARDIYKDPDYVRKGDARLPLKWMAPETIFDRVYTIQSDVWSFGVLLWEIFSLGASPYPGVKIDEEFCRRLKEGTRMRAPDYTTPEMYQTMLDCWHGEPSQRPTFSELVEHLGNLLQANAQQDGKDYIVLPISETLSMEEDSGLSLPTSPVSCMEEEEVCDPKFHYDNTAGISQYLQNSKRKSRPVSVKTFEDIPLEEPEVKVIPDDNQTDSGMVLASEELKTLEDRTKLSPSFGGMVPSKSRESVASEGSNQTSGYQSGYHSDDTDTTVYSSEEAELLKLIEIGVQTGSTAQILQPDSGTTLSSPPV
# [7] = molecular target: Fibroblast growth factor receptor 1 (Homo sapiens) (UniProt P11362); assay: Inhibition of FGFR1 (unknown origin) at 100 uM incubated for 60 mins by ELISA relative to control; method in brief: as §3
# Chain of Fibroblast growth factor receptor 1 (Homo sapiens) (P11362 22-822 limits assumed): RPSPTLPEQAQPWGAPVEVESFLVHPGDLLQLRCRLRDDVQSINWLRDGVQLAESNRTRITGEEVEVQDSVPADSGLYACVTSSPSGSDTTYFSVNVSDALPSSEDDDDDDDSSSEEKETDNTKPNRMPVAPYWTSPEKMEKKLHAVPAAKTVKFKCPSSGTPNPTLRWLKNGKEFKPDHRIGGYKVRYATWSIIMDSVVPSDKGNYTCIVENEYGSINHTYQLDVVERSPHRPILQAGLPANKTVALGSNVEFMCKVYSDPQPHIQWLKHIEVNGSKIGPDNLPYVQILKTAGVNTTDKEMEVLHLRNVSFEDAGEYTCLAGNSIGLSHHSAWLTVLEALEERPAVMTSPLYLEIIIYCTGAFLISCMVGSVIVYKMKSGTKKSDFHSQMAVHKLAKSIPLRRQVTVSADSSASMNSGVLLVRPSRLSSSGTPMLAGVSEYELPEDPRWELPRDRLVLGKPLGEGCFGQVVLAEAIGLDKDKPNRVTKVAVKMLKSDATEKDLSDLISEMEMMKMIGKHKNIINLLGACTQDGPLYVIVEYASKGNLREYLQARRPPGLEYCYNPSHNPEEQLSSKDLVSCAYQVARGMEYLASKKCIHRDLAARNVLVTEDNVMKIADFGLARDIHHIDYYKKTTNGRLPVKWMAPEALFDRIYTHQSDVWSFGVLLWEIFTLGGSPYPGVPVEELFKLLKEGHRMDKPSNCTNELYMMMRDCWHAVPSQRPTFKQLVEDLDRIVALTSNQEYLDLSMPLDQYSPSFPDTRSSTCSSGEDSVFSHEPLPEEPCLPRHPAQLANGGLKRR
# [8] = molecular target: Platelet-derived growth factor receptor alpha (Homo sapiens) (UniProt P16234); assay: Inhibition of PDGFRalpha (unknown origin) at 100 uM incubated for 60 mins by ELISA relative to control; method in brief: as §3
# [9] = molecular target: Platelet-derived growth factor receptor beta (Homo sapiens) (UniProt P09619); assay: Inhibition of PDGFRbeta (unknown origin) at 100 uM incubated for 60 mins by ELISA relative to control; method in brief: as §3
# [10] = molecular target: Mast/stem cell growth factor receptor Kit (Homo sapiens) (UniProt P10721); assay: Inhibition of c-Kit (unknown origin) at 100 uM incubated for 60 mins by ELISA relative to control; method in brief: as §3
# [11] = molecular target: Proto-oncogene tyrosine-protein kinase receptor Ret (Homo sapiens) (UniProt P07949); assay: Inhibition of RET (unknown origin) at 100 uM incubated for 60 mins by ELISA relative to control; method in brief: as §3
# [12] = molecular target: Receptor tyrosine-protein kinase erbB-4 (Homo sapiens) (UniProt Q15303); assay: Inhibition of ERBB4 (unknown origin) at 100 uM incubated for 60 min by ELISA relative to control; method in brief: as §3
# [13] = molecular target: Casein kinase 2 (Homo sapiens) (UniProt P67870+P68400+P19784+Q8NEV1); assay: Inhibition of CK2 (unknown origin) at 100 uM incubated for 60 mins by Millipore Kinase Profiler service relative to control
# Homo sapiens = species on record: Homo sapiens; assay: Inhibition of PKA (unknown origin) at 100 uM incubated for 60 mins by Millipore Kinase Profiler service relative to control
# [14] = molecular target: Fibroblast growth factor receptor 1 (Homo sapiens) (UniProt P11362); assay: Inhibition of FGFR1 (unknown origin) incubated for 60 mins by ELISA; settings: dose 100.0 µM
# [15] = molecular target: T1, Glycogen synthase kinase-3 beta; assay: Non-competitive inhibition of recombinant human GSK-3beta using GS-2 peptide as substrate at 2 to 4 uM incubated for 10 mins in presence of varying levels of ATP by double reciprocal plot analysis; settings: dose 2-4 µM
# Target sequence in this assay (P49841 whole entry, looked up): as the sequence (P49841 whole entry) above
# [16] = molecular target: T1, Glycogen synthase kinase-3 beta; assay: Non-competitive inhibition of recombinant human GSK-3beta at 2 to 4 uM using varying concentration of GS-2 as substrate incubated for 10 mins in presence of ATP by double reciprocal plot analysis; settings: dose 2-4 µM
# Target sequence in this assay (P49841 whole entry, looked up): as the sequence (P49841 whole entry) above
# [17] = molecular target: T1, Glycogen synthase kinase-3 beta; assay: Irreversible inhibition of recombinant human GSK-3beta preincubated for upto 10 mins by double reciprocal plot analysis; settings: time min <=10, TDE = time-dependent effect
# Method in brief: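 Irreversibility tested in the Kinase-Glo GSK-3β assay. Inhibitor at 6.25 and 12.5 μM was preincubated with enzyme for 0, 5 or 10 min. Each point is the mean of two separate experiments done in triplicate.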
# Target sequence in this assay (P49841 whole entry, looked up): as the sequence (P49841 whole entry) above
# [18] = Thiol reactivity of compound with mercaptoethanol measured after 24 hrs by 1H-NMR analysis; assay type: physicochemical
SMILES,IC50 [1] [µM],inhibition [2] [%],IC50 (NB-4) [µM],IC50 (MOLT-4) [µM],IC50 (HL-60) [µM],IC50 (Raji) [µM],also measured
C=CC(=O)Nc1ccc(C2CC(=O)Nc3ccccc3S2)cc1 (stereo not drawn),> 100,–,–,–,–,–,–
C=CC(=O)N1C(=O)CC(c2ccc(N3CCOCC3)cc2)Sc2ccccc21 (stereo not drawn),15,–,42.4,65,98,56.2,–
[Cl-].[Li+] [CHLOROLITHIUM],–,–,5320,–,–,–,IC50 (NB4-DR1): 42500 µM
C=CC(=O)NCCN1C(=O)CC(c2ccccc2)Sc2ccccc21 (stereo not drawn),> 100,–,–,–,–,–,–
CCC(=O)N1C(=O)CC(c2cccs2)Sc2ccccc21 (stereo not drawn),> 100,–,–,–,–,–,–
Cc1ccc(C(=O)Nc2ccc(CN3CCN(C)CC3)c(C(F)(F)F)c2)cc1C#Cc1cnc2cccnn12,–,–,–,–,–,–,IC50 [14]: 0.0007 µM
C=CC(=O)N1C(=O)CC(C)Sc2ccccc21 (stereo not drawn),20,–,227,730,199,837,–
C=CC(=O)N1C(=O)CC(c2ccc(C(F)(F)F)cc2)Sc2ccccc21 (stereo not drawn),15,20,38.6,76.3,106,47.6,–
C=CC(=O)N1C(=O)CCSc2ccccc21,17,–,22.4,565,44.8,581,–

# More lines, main results first:
IC50 [1] [µM],inhibition [2] [%],SMILES,IC50 (NB-4) [µM],IC50 (MOLT-4) [µM],IC50 (HL-60) [µM],IC50 (Raji) [µM],also measured
6.4,33.4,C=CC(=O)N1C(=O)CC(c2ccc(Br)cc2)Sc2ccccc21 (stereo not drawn),59.4,106,126,51.3,–
6,–,C=CC(=O)N1C(=O)CC(c2ccc(C(=O)OC)cc2)Sc2ccccc21 (stereo not drawn),24.4,79.6,102,89.6,"IC50 (NB4-DR1): 93.1 µM; viability at 24 h, up to 50 µM [3]: > 80%; viability at 24 h, up to 50 µM [4]: > 80%"
4,–,C=CC(=O)N1C(=O)CC(c2cccc(Cl)c2)Sc2ccccc21 (stereo not drawn),31.7,77.5,93.1,47.1,–
5.8,13.4,C=CC(=O)N1C(=O)CC(c2ccc(-c3ccccc3)cc2)Sc2ccccc21 (stereo not drawn),57.7,97.5,118,56.3,–
6.2,–,C=CC(=O)N1C(=O)CC(c2ccc(OC)cc2)Sc2ccccc21 (stereo not drawn),32.9,83.2,92.1,43.2,–
6.2,92.9,C=CC(=O)N1C(=O)CC(c2ccc(C#N)cc2)Sc2ccccc21 (stereo not drawn),62.4,88.7,115,84.5,–
2.5,61.8,C=CC(=O)N1C(=O)CC(c2ccccc2Cl)Sc2ccccc21 (stereo not drawn),33.8,80.3,91.4,50.4,–
6.7,46.7,C=CC(=O)N1C(=O)CC(c2ccc(Cl)cc2)Sc2ccccc21 (stereo not drawn),22.6,82.4,95.7,18.4,"inhibition [5]: 7.4%; inhibition [6]: 0%; inhibition [7]: 88.3%; inhibition [8]: 11.1%; inhibition [9]: 0%; inhibition [10]: 14%; inhibition [11]: 73.9%; inhibition [12]: 0%; IC50 (NB4-DR1): 48.3 µM; viability at 24 h, up to 50 µM [3]: > 80%; viability at 24 h, up to 50 µM [4]: > 80%; inhibition [13]: 8%; inhibition (Homo sapiens): 7%"
2.8,32,C=CC(=O)N1C(=O)CC(c2ccccc2C(F)(F)F)Sc2ccccc21 (stereo not drawn),35.2,84.4,96.4,50.3,–
4.8,30,C=CC(=O)N1C(=O)CC(c2ccc(C)cc2)Sc2ccccc21 (stereo not drawn),37.3,87.6,94.4,75.5,–
4.9,–,C=CC(=O)N1C(=O)CC(c2cccs2)Sc2ccccc21 (stereo not drawn),765,557,695,659,inhibition [5]: 0%; inhibition [6]: 3.1%; inhibition [7]: 18.8%; inhibition [8]: 0%; inhibition [9]: 7.8%; inhibition [10]: 26.3%; inhibition [11]: 0%; inhibition [12]: 0%; inhibition [13]: 0%; inhibition (Homo sapiens): 22%
7.5,50.7,C=CC(=O)N1C(=O)CC(c2ccc([N+](=O)[O-])cc2)Sc2ccccc21 (stereo not drawn),37.6,91.5,107,34.8,–
6.6,–,C=CC(=O)N1C(=O)CC(c2ccccc2)Sc2ccccc21 (stereo not drawn),35.5,85.9,97.4,74,inhibition [5]: 1.7%; inhibition [6]: 0%; inhibition [7]: 0%; inhibition [8]: 6.5%; inhibition [9]: 2.7%; inhibition [10]: 26.9%; inhibition [11]: 0%; inhibition [12]: 0%; inhibition [15]: Active; inhibition [16]: Active; inhibition [17]: Tde; Drug metabolism [18]: Metabolite_Detected
